Laboratory results reported in ChEMBL document CHEMBL4265988, “Molecular tools that block maturation of the nuclear lamin A and decelerate cancer cell migration” (Bioorg Med Chem, 2018).
The source made the active and inactive calls. The calls are words filed in the database; no cut-off is given here.

What was measured:
[1] = molecular target: T1, CAAX prenyl protease 1 homolog (Homo sapiens) (UniProt O75844); experiment: Inhibition of ZMPSTE24 in human U2OS cells assessed as increase in intracellular accumulation of prelamin A at 10 uM after 24 hrs by Western blot analysis relative to control; type: cell-based
T1 sequence (whole entry): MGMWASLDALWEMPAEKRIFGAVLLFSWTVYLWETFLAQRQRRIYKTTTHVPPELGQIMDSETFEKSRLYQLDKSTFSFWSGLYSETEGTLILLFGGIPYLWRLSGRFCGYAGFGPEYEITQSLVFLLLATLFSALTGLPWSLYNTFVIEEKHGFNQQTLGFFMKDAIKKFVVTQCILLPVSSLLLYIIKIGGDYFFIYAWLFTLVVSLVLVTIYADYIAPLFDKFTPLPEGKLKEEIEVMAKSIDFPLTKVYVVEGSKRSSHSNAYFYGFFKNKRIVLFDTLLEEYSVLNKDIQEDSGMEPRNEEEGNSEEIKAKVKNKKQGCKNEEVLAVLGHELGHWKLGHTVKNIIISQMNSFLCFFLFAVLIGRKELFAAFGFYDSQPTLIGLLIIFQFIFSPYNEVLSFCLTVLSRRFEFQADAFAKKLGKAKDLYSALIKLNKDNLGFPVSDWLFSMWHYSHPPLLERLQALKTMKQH
Method in brief: (§1)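 Cells treated 24 h with 10 μM compound, lysates analysed by Western blot with prelamin A-specific antibody; prelamin A band normalised to tubulin and expressed relative to untreated control (set to 1); lopinavir run in parallel as reference.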

[2] = molecular target: T1, CAAX prenyl protease 1 homolog (Homo sapiens); experiment: Inhibition of ZMPSTE24 in human HPAF2 cells assessed as increase in intracellular accumulation of prenylated prelamin A at 10 uM after 24 hrs by Western blot analysis relative to control; type: cell-based; method in brief: as §1
KP-4 [3] = experiment: Antimigratory activity against human KP4 cells at 10 uM after 10 days by crystal violet staining-based assay; type: functional, cell-based
Method in brief: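 Transmigration assay in KP-4 cells; test agents at single 10 μM, with lopinavir and 0.15% DMSO (vehicle) in buffer as controls.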

[4] = molecular target: T1, CAAX prenyl protease 1 homolog (Homo sapiens); experiment: Inhibition of ZMPSTE24 in human SW1990 cells assessed as increase in intracellular accumulation of prenylated prelamin A at 10 uM after 24 hrs by Western blot analysis relative to control; type: cell-based; method in brief: as §1
[5] = molecular target: T1, CAAX prenyl protease 1 homolog (Homo sapiens); experiment: Inhibition of ZMPSTE24 in human HCT116 cells assessed as increase in intracellular accumulation of prenylated prelamin A at 10 uM after 24 hrs by Western blot analysis relative to control; type: cell-based; method in brief: as §1
[6] = molecular target: T1, CAAX prenyl protease 1 homolog (Homo sapiens); experiment: Inhibition of ZMPSTE24 in human KP4 cells assessed as increase in intracellular accumulation of prenylated prelamin A at 10 uM after 24 hrs by Western blot analysis relative to control; type: cell-based; method in brief: as §1
KP-4 [7] = experiment: Induction of p21 accumulation in human KP4 cells at 10 uM after 48 hrs by Western blot method; type: cell-based; conditions: kp-4, 48 h
KP-4 [8] = experiment: Antiproliferative activity against human KP4 cells at 10 uM after 7 days by crystal violet staining-based assay; type: cell-based; conditions: kp-4, 168 h
Method in brief: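 Proliferation assay in KP-4 cells, single concentration 10 μM.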

KP-4 [9] = experiment: Downregulation of MCM6 protein expression in human KP4 cells at 10 uM after 48 hrs by Western blot method; type: ADME, cell-based; conditions: kp-4, 48 h
HPAF-II [10] = experiment: Induction of p21 accumulation in human HPAF2 cells at 10 uM after 48 hrs by Western blot method; type: cell-based
HPAF-II [11] = experiment: Downregulation of MCM6 protein expression in human HPAF2 cells at 10 uM after 48 hrs by Western blot method; type: ADME, cell-based

Row | fold change (FC) [1] | Compound | also measured
1 | 2.8 | Cc1cccc(C)c1OCC(=O)N[C@@H](Cc1ccccc1)[C@@H](O)C[C@H](Cc1ccccc1)NC(=O)[C@@H](NC(=O)Cc1ccc(Cl)cc1)C(C)C | 
2 | 3.2 | Cc1cccc(C)c1OCC(=O)N[C@@H](Cc1ccccc1)[C@@H](O)C[C@H](Cc1ccccc1)NC(=O)[C@@H](NC(=O)C1CCC(=O)N1)C(C)C (some centres not stated) | 
3 | 1.2 to 2.1 | Cc1cccc(C)c1OCC(=O)N[C@@H](Cc1ccccc1)[C@@H](O)C[C@H](Cc1ccccc1)NC(=O)[C@H](C(C)C)N1CCCNC1=O | fold change (FC) [2]: 2; Activity (KP-4 [3]): inactive; fold change (FC) [4]: 4.9; fold change (FC) [5]: 1.4; fold change (FC) [6]: 2.5
4 | 2 | Cc1cccc(C)c1OCC(=O)N[C@@H](Cc1ccccc1)[C@@H](O)C[C@H](Cc1ccccc1)NC(=O)[C@@H](NC(=O)C1CCCCN1)C(C)C (some centres not stated) | 
5 | 2.4 | Cc1cccc(C)c1OCC(=O)N[C@@H](Cc1ccccc1)[C@@H](O)C[C@H](Cc1ccccc1)NC(=O)[C@@H](NC(=O)c1cc(Cl)cc(C(F)(F)F)c1)C(C)C | 
6 | 1.7 | Cc1cccc(C)c1OCC(=O)N[C@@H](Cc1ccccc1)[C@@H](O)C[C@H](Cc1ccccc1)NC(=O)[C@@H](NC(=O)Cc1cccnc1)C(C)C | 
7 | 2.7 | Cc1cc(OC(F)(F)F)cc(C(=O)N[C@H](C(=O)N[C@@H](Cc2ccccc2)C[C@H](O)[C@H](Cc2ccccc2)NC(=O)COc2c(C)cccc2C)C(C)C)c1 | 
8 | 3 | Cc1cccc(C)c1OCC(=O)N[C@@H](Cc1ccccc1)[C@@H](O)C[C@H](Cc1ccccc1)NC(=O)[C@@H](NC(=O)c1ccnc(Cl)c1)C(C)C | 
9 | 1.4 | COc1cc(C(=O)N[C@H](C(=O)N[C@@H](Cc2ccccc2)C[C@H](O)[C@H](Cc2ccccc2)NC(=O)COc2c(C)cccc2C)C(C)C)cc(C(F)(F)F)c1 | 
10 | 2.1 | Cc1cccc(C)c1OCC(=O)N[C@@H](Cc1ccccc1)[C@@H](O)C[C@H](Cc1ccccc1)NC(=O)[C@@H](NC(=O)c1cc(C(F)(F)F)cc(C(F)(F)F)c1)C(C)C | 
11 | 2.1 | Cc1cccc(C)c1OCC(=O)N[C@@H](Cc1ccccc1)[C@@H](O)C[C@H](Cc1ccccc1)NC(=O)[C@@H](NC(=O)c1ccc(Br)cn1)C(C)C | 
12 | 2.5 | Cc1cccc(C)c1OCC(=O)N[C@@H](Cc1ccccc1)[C@@H](O)C[C@H](Cc1ccccc1)NC(=O)[C@@H](NC(=O)c1ccc([N+](=O)[O-])o1)C(C)C | 
13 | 1.5 | Cc1cccc(C)c1OCC(=O)N[C@@H](Cc1ccccc1)[C@@H](O)C[C@H](Cc1ccccc1)NC(=O)[C@@H](NC(=O)c1ccc2[nH]nnc2c1)C(C)C | 
14 | 3 | Cc1cccc(C)c1OCC(=O)N[C@@H](Cc1ccccc1)[C@@H](O)C[C@H](Cc1ccccc1)NC(=O)[C@@H](NC(=O)CC1CC1)C(C)C | 
15 |  | COC(=O)[C@H](C)NC(=O)C(Cc1ccccc1)CP(=O)(O)[C@H](Cc1ccccc1)NC(=O)OCc1ccccc1 (some centres not stated) | Activity (KP-4 [7]): Non-Toxic; Activity (KP-4 [8]): Non-Toxic; fold change (FC) [2]: 2.2; Activity (KP-4 [3]): Active; fold change (FC) [4]: 7.4; fold change (FC) [5]: 2.2; Activity (KP-4 [9]): Non-Toxic; fold change (FC) [6]: 3.6; Activity (HPAF-II [10]): Non-Toxic; Activity (HPAF-II [11]): Non-Toxic
16 |  | C[C@H](NC(=O)C(Cc1ccccc1)CP(=O)(O)[C@H](Cc1ccccc1)NC(=O)OCc1ccccc1)C(=O)O (some centres not stated) | inhibition [1]: inactive
17 | 3.4 | Cc1cc(C)cc(C(=O)N[C@H](C(=O)N[C@@H](Cc2ccccc2)C[C@H](O)[C@H](Cc2ccccc2)NC(=O)COc2c(C)cccc2C)C(C)C)c1 | 
18 | 2.7 | COc1cc(Cl)cc(C(=O)N[C@H](C(=O)N[C@@H](Cc2ccccc2)C[C@H](O)[C@H](Cc2ccccc2)NC(=O)COc2c(C)cccc2C)C(C)C)c1 | 
